Results published in ChEMBL document CHEMBL2169868, “Flavone-based novel antidiabetic and antidyslipidemic agents” (J Med Chem, 2012).

Legend:
[1] = Cmax in Sprague-Dawley rat at 2.5 mg/kg, iv by LC-MS/MS method; format: ADME, organism-based; set-up: dose 2.5 mg/kg, route intravenous; conditions: in vivo
Method in brief: (§1)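 Male Sprague−Dawley rats given a single 2.5 mg/kg iv dose; one formulation was DMF/PG/water (2:4:4), 0.2 μ filtered. Blood drawn from 0.08 to 48 h. Plasma assayed by LC-MS/MS with linear range 0.78−400 ng/mL.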

Syrian golden hamster [2] = assay: Antidyslipidemic activity in high fructose and high-fat diet fed dyslipidemic Syrian golden hamster model assessed as reduction in glycerol level at 30 mg/kg/day, po for 7 day, po; format: functional, Mesocricetus auratus; set-up: scale not given: the % may be the effect or the level left
Method in brief: (§2)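 Syrian golden hamsters fed high-fructose high-fat diet; oral dosing in 1% gum acacia at 10, 30, 100 mg/kg (or 25 mg/kg) for 7 days, sham control given vehicle; plasma TG, cholesterol, LDL-C, HDL-C, glycerol and NEFA (kits), lipoprotein lipase activity and body weight; % change versus HFD control, six hamsters per group.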

[3] = Cmax in Sprague-Dawley rat at 25 mg/kg, po by LC-MS/MS method; format: ADME, organism-based; set-up: dose 25 mg/kg, route oral; conditions: in vivo
Method in brief: (§3)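 Male Sprague−Dawley rats given a single 25 mg/kg oral dose (aqueous 0.5% methyl cellulose suspension for one compound). Blood drawn from 0.08 to 48 h. LC-MS/MS, linear range 0.78−400 ng/mL.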

Syrian golden hamster [4] = assay: Antidyslipidemic activity in high fructose and high-fat diet fed dyslipidemic Syrian golden hamster model assessed as reduction in cholesterol level at 25 mg/kg/day for 7 days; format: functional, Mesocricetus auratus; set-up: scale not given: the % may be the effect or the level left
Syrian golden hamster [5] = assay: Antidyslipidemic activity in high fructose and high-fat diet fed dyslipidemic Syrian golden hamster model assessed as reduction in body weight at 25 mg/kg/day for 7 days; format: functional, Mesocricetus auratus; set-up: scale not given: the % may be the effect or the level left; method in brief: as §2
Mus musculus [6] = assay: Antidiabetic activity in diabetic C57BL/KsJ db/db mouse model assessed as reduction in postprandial glucose level in hyperglycemia at 3 mg/kg, po measured 2 hrs post dose; format: functional; set-up: scale not given: the % may be the effect or the level left
Method in brief: (§4)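 db/db mice (C57BL/KsJ, 12−18 weeks, 40−50 g; selected by glucose 200−350 mg/dL) dosed orally daily for 10 consecutive days at 1, 3, 10, 25 or 50 mg/kg; postprandial blood glucose profile recorded on day 6 with food access interrupted; mean % change versus vehicle in 5 animals per group; Student t test.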

Syrian golden hamster [7] = assay: Antidyslipidemic activity in high fructose and high-fat diet fed dyslipidemic Syrian golden hamster model assessed as reduction in LDL-cholesterol level at 30 mg/kg/day, po for 7 day, po; format: functional, Mesocricetus auratus; set-up: scale not given: the % may be the effect or the level left; method in brief: as §2
Mus musculus [8] = assay: Antidyslipidemic activity in diabetic C57BL/KsJ db/db mouse model assessed as increase in plasma HDL-cholesterol level at 25 mg/kg, po qd for 10 days; format: functional
Method in brief: (§5)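 db/db mice (blood glucose 200−350, TG 170−250, cholesterol 170−250, HDL-C 32−40 mg/dL) dosed orally at 25 mg/kg daily for 10 days; retro-orbital blood taken on day 11 for plasma TG, cholesterol and HDL-C (and HDL-C/CHOL ratio); mean % change versus vehicle control, 5 mice per group; Student t test.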

[9] = Mean residence time in Sprague-Dawley rat at 25 mg/kg, po by LC-MS/MS method; format: ADME, organism-based; set-up: dose 25 mg/kg, route oral; conditions: in vivo; method in brief: as §3
Syrian golden hamster [10] = assay: Antidyslipidemic activity in high fructose and high-fat diet fed dyslipidemic Syrian golden hamster model assessed as reduction in LDL-cholesterol level at 25 mg/kg/day for 7 days; format: functional, Mesocricetus auratus; set-up: scale not given: the % may be the effect or the level left; method in brief: as §2
Mus musculus [11] = assay: Antidiabetic activity in diabetic C57BL/KsJ db/db mouse model assessed as reduction in postprandial glucose level in hyperglycemia at 25 mg/kg, po measured 2 hrs post dose; format: functional; set-up: scale not given: the % may be the effect or the level left; method in brief: as §4
Mus musculus [12] = assay: Antidyslipidemic activity in diabetic C57BL/KsJ db/db mouse model assessed as reduction in plasma triglyceride level at 25 mg/kg, po qd for 10 days; format: functional; set-up: scale not given: the % may be the effect or the level left; method in brief: as §5
Syrian golden hamster [13] = assay: Antidyslipidemic activity in high fructose and high-fat diet fed dyslipidemic Syrian golden hamster model assessed as reduction in glycerol level at 10 mg/kg/day, po for 7 day, po; format: functional, Mesocricetus auratus; set-up: scale not given: the % may be the effect or the level left; method in brief: as §2
Syrian golden hamster [14] = assay: Antidyslipidemic activity in high fructose and high-fat diet fed dyslipidemic Syrian golden hamster model assessed as reduction in glycerol level at 100 mg/kg/day, po for 7 days; format: functional, Mesocricetus auratus; set-up: scale not given: the % may be the effect or the level left; method in brief: as §2
Mus musculus [15] = assay: Antidiabetic activity in diabetic C57BL/KsJ db/db mouse model assessed as improvement in glucose tolerance in hyperglycemia at 1 mg/kg, po measured 2 hrs post dose; format: functional
Mus musculus [16] = assay: Antidiabetic activity in diabetic C57BL/KsJ db/db mouse model assessed as improvement in glucose tolerance in hyperglycemia at 3 mg/kg, po measured 2 hrs post dose; format: functional
Rattus norvegicus = assay: AUC in Sprague-Dawley rat at 25 mg/kg, po by LC-MS/MS method; conditions: in vivo
Mus musculus [17] = assay: Antidiabetic activity in po dosed diabetic C57BL/KsJ db/db mouse model assessed as reduction in postprandial glucose level in hyperglycemia measured 2 hrs post dose; format: functional; method in brief: as §4
Mus musculus [18] = assay: Antidiabetic activity in diabetic C57BL/KsJ db/db mouse model assessed as reduction in postprandial glucose level in hyperglycemia at 50 mg/kg, po measured 2 hrs post dose; set-up: scale not given: the % may be the effect or the level left
Syrian golden hamster [19] = assay: Antidyslipidemic activity in high fructose and high-fat diet fed dyslipidemic Syrian golden hamster model assessed as reduction in LDL-cholesterol level at 10 to 100 mg/kg/day for 7 days; format: functional, organism-based; conditions: Mesocricetus auratus; method in brief: as §2
[20] = Oral bioavailability in Sprague-Dawley rat at 25 mg/kg by LC-MS/MS method; format: ADME, organism-based; conditions: in vivo; method in brief: as §3
[21] = Mean residence time in Sprague-Dawley rat at 2.5 mg/kg, iv by LC-MS/MS method; format: ADME, organism-based; set-up: dose 2.5 mg/kg, route intravenous; conditions: in vivo; method in brief: as §1
Syrian golden hamster [22] = assay: Reduction in body weight in high fructose and high-fat diet fed dyslipidemic Syrian golden hamster model at 30 mg/kg/day, po for 7 days; format: functional, Mesocricetus auratus; set-up: scale not given: the % may be the effect or the level left
Method in brief: (§6)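 HFD-fed Syrian golden hamsters, six per group, fed a high-fructose diet. Oral dosing in 1% gum acacia for 7 days. Sham group received vehicle. Plasma TG was measured and body weight tracked. Results given as % change versus HFD control.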

[23] = Plasma clearance in Sprague-Dawley rat at 25 mg/kg, po by LC-MS/MS method; format: ADME, organism-based; set-up: dose 25 mg/kg, route oral; method in brief: as §3
Mus musculus [24] = assay: Reduction in body weight in diabetic C57BL/KsJ db/db mouse model in hyperglycemia at 25 mg/kg, po qd for 10 days relative to untreated control; format: functional; set-up: scale not given: the % may be the effect or the level left
Method in brief: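 db/db mice (C57BL/KsJ, 12−18 weeks, 40−50 g, glucose 200−350 mg/dL), housed at 23 ± 2.0 °C on a 12 h light cycle. Oral dosing daily for 10 days. Blood glucose checked each morning through day 9. Body weight recorded daily from day 1 to day 10. Mean % change versus vehicle, 5 mice per group; Student t test.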

Syrian golden hamster [25] = assay: Antidyslipidemic activity in high fructose and high-fat diet fed dyslipidemic Syrian golden hamster model assessed as reduction in triglyceride level at 30 mg/kg/day, po for 7 day, po; format: functional, Mesocricetus auratus; set-up: scale not given: the % may be the effect or the level left; method in brief: as §6
Syrian golden hamster [26] = assay: Antidyslipidemic activity in high fructose and high-fat diet fed dyslipidemic Syrian golden hamster model assessed as reduction in triglyceride level at 10 mg/kg/day, po for 7 day, po; format: functional, Mesocricetus auratus; set-up: scale not given: the % may be the effect or the level left; method in brief: as §2
Syrian golden hamster [27] = assay: Antidyslipidemic activity in high fructose and high-fat diet fed dyslipidemic Syrian golden hamster model assessed as reduction in NEFA level at 100 mg/kg/day, po for 7 days; format: functional, Mesocricetus auratus; set-up: scale not given: the % may be the effect or the level left; method in brief: as §2
Syrian golden hamster [28] = assay: Antidyslipidemic activity in high fructose and high-fat diet fed dyslipidemic Syrian golden hamster model assessed as increase in HDL-cholesterol level at 30 mg/kg/day, po for 7 day, po; format: functional, Mesocricetus auratus; method in brief: as §2

CC(C)(C)NC[C@H](O)COc1ccc2c(=O)cc(-c3cc(OCc4ccccc4)cc(OCc4ccccc4)c3)oc2c1
Cmax [1]: 523 ng/mL
Activity (Syrian golden hamster [2]): 25.7%
Cmax [3]: 70.3 ng/mL
Activity (Syrian golden hamster [4]): 24.4%
Activity (Syrian golden hamster [5]): 14.3%
Activity (Mus musculus [6]): 22.1%
Activity (Syrian golden hamster [7]): 34.6%
Activity (Mus musculus [8]): 33.2%
MRT [9]: 30.3 h
Activity (Syrian golden hamster [10]): 30.1%
Activity (Mus musculus [11]): 38.3%
Activity (Mus musculus [12]): 27.4%
Activity (Syrian golden hamster [13]): 14.4%
Activity (Syrian golden hamster [14]): 50.5%
Activity (Mus musculus [15]): 21.46%
Activity (Mus musculus [16]): 35.1%
AUC (Rattus norvegicus): 1798.22 ng·h/mL
ED50 (Mus musculus [17]): 1.72 mg/kg
Activity (Mus musculus [18]): 39.1%
Activity (Syrian golden hamster [19]): Dose-dependent effect
bioavailability [20]: 27%
MRT [21]: 13.5 h
Activity (Syrian golden hamster [22]): 10.2%
CL/F [23]: 62.5 mL/min/kg
Activity (Mus musculus [24]): 28.2%
Activity (Syrian golden hamster [25]): 39.8%
Activity (Syrian golden hamster [26]): 21.2%
Activity (Syrian golden hamster [27]): 59.1%
Activity (Syrian golden hamster [28]): 21%
